SKKanGAS inh: blocks kanamycin growth of S. pyogenes SKKanGAS strain | inhibition, % at 7.5 µM | actives 1.3% (n = 300,000) | BacTiter-Glo, 6 h;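 active = mean replicate score, as percent of positive control median, at least 50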;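 also: strain carries kanamycin resistance gene driven by streptokinase promoter and grows in 40 µg/ml kanamycin; loss of luminescence reflects streptokinase promoter inhibition or plain growth inhibition; 0% = median of DMSO wells and 100% = positive control at its reference dose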
Calb FLC: C. albicans growth modulation with fluconazole. growth inhibition, % (test concentration not listed). C. albicans CaCi-2 (fluconazole-resistant clinical isolate) + fluconazole, Alamar Blue growth, 48 h. actives 0.57% (n = 300,000);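 active = growth inhibition above about 58% in most replicates, limit read from the data, passing the limit was not always enough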;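 also: all wells also contain fluconazole at 8 µg/ml as a sub-toxic cotreatment; 0% = median of DMSO wells and 100% = median of geldanamycin control wells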
ARFGAP1 inhibitor: inhibits rat ARF GTPase activating protein 1. Q62848. Arfgap1-stimulated ARF1 GTP hydrolysis, GDP FP detection. inhibition, % at 16.5 µM. actives 0.26% (n = 360,000);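 active = inhibition above a per-plate limit, mean inhibition of low control wells plus 3 SD, cut at about 25% in these data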;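 also: 0% = DMSO wells with enzyme and 100% = wells lacking Arfgap1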
Target sequence (Q62848 1-136 limits assumed): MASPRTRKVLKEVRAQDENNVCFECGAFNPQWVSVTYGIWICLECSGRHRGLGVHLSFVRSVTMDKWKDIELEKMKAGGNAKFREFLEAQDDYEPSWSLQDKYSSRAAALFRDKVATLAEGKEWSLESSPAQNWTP
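System: truncated rat Arfgap1 GAP domain / Medium: HEPES-based buffer, pH 7.5 / Also added: N-terminally truncated human ARF1-GTP substrate / Incubation: enzyme reaction 120 min at 25 °C after 20 min preincubation / Measured by: FP of antibody-bound GDP Alexa 633 tracer, ex 620/em 688 nm / Replicates: singlicate, each compound tested once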
HGIII-sPLA2 inh: Inhibits HGIII-sPLA2 liposome hydrolysis, primary screen. AID 743126. inhibition, % at 12.2 µM. actives 0.56% (n = 370,000). QFRET BODIPY PC-A2 liposome hydrolysis, fluorescence. Q9NZ20;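 active = inhibition above mean plus 3 SD of compounds lying within the high and low control bounds, cut at about 19% in these data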;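 also: 0% = median of test compound wells and 100% = no enzyme DMSO wells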
Target sequence (Q9NZ20 whole entry, looked up): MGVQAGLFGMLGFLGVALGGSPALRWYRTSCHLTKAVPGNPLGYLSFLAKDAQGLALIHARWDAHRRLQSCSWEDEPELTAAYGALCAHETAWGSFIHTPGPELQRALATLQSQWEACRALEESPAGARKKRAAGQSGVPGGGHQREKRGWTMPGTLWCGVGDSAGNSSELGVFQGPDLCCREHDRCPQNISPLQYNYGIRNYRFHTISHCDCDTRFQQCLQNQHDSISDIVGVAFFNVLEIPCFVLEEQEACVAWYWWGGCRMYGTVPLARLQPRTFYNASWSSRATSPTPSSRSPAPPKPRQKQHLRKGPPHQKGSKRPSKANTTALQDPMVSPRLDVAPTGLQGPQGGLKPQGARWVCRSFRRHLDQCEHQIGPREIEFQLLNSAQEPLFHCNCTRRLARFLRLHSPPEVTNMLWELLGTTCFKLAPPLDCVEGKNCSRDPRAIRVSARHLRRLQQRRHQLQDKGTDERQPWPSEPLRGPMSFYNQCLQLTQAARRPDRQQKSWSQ
ASAP1 GAP inh: inhibitors of human ASAP1 ArfGAP activity; Q9ULH1; ASAP1-stimulated ARF1 GTP hydrolysis, GDP FP detection; actives 0.19% (n = 360,000); inhibition, % at 16.5 µM; in the data active = inhibition above about 25%;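 also: 0% = vehicle with enzyme and substrate and 100% = no enzyme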
hGIII sPLA2 conf: human GIII-sPLA2 inhibition, confirmation. shares compounds with HGIII-sPLA2 inh. recombinant hGIII-sPLA2, BODIPY PC-A2 QFRET fluorescence. inhibition, % at 12.2 µM. actives 34% (n = 2,000);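 active = mean inhibition across triplicates above the hit cutoff set in the earlier primary screen, cut at about 19% in these data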;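 also: 0% = enzyme with DMSO and 100% = DMSO wells lacking enzyme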
535nm interf: counter-screen for HGIII-sPLA2 inhibitors: 535nm fluorescence interference | shares compounds with HGIII-sPLA2 inh | actives 8.5% (n = 2,000) | BODIPY FL product fluorescence interference, QFRET | inhibition, % at 12.2 µM;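 active = average inhibition above the solvent-only control mean plus 3 SD, cut at about 6% in these data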;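 also: 0% = DMSO with substrate plus product and 100% = DMSO with substrate alone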
535nm interf DR: 535nm optical interference dose response, HGIII-sPLA2 counter-screen; shares compounds with HGIII-sPLA2 inh; 240 tested, under 10 active; AID 743455; BODIPY FL product fluorescence interference, cell-free; IC50, µM;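 active = IC50 at or below 10 µM; inactive = IC50 above 10 µM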
Starred values were filed as active, the others as inactive; · = no result shown; ! = not confirmed by another sample. This is a sample that favours compounds with a hit; in the whole collection about 2.3% have one here.

SMILES | SKKanGAS inh | Calb FLC | ARFGAP1 inhibitor | HGIII-sPLA2 inh | ASAP1 GAP inh | hGIII sPLA2 conf | 535nm interf | others
O=C(/C=C/c1cccs1)NC(=S)NNC(=O)Cc1cccs1 | 68* | -6 | 8 | 29* | -6 | 39* | -7 | 535nm interf DR=>122
CCC(=O)NC(c1ccc(C)cc1)c1ccc2cccnc2c1O (stereo unspecified) | 71* | 0 | 11 | 21* | 5 | 16 | -12
Cc1cc(C)n(CC(O)COc2ccccc2[N+](=O)[O-])n1 (stereo unspecified) | 2 | -8 | 9 | 22* | 0 | -5 | -7
Cc1ccccc1C1CCC2(CCC(=O)N2CC[C@@H](O)c2ccccc2)CC1 (stereo partly specified) | · | · | · | -1 | · | · | ·
c1ccc(-c2ccc(CNc3nc(-c4ccccn4)nnc3-c3ccccc3)cc2)cc1 | · | · | · | 27* | · | -1 | -31
C/C(=N\NC(=O)c1nnn(-c2nonc2N)c1-c1ccccc1)c1ccccc1O | 29 | 30 | 1 | 26* | 5 | 30* | 2 | 535nm interf DR=>122
COC(=O)C1=C(C)N(Cc2ccc(C(F)(F)F)cc2)C(=NCc2ccc(OC)cc2)NC1c1ccccc1 (stereo unspecified) | · | · | 3 | 21* | 6 | -24 | -35
C=CCOC(=O)C1=C(C)NC(=S)NC1/C=C/c1ccccc1 (stereo unspecified) | -1 | -12 | -1 | 13 | 23 | · | ·
CCCCCCCCN1[C@@H](CC(=O)O)c2cc(C(F)(F)F)ccc2S1(=O)=O | 7 | -9 | 0 | -7 | -7 | · | ·
N#Cc1ccccc1NCCCN1CCC(C(O)(c2ccccc2)c2ccccc2)CC1 | · | · | · | -11 | · | · | ·
NC(=O)C1CC(=O)N(c2ccc(OCc3ccc(Cl)cc3)cc2)C1 (stereo unspecified) | -3 | -4 | 10 | 20* | 5 | 12 | -8
Cc1ccc2nc(SCC(=O)N3CCN(C(=O)c4ccco4)CC3)[nH]c2c1 | -8 | 21 | -4 | 2 | -11 | · | ·
CCc1ccc(N2C(=O)Nc3ccc(Br)cc3C2(O)C(=O)NCCN(C)C)cc1 (stereo unspecified) | -7 | -4 | -15 | 20* | 2 | 2 | -6
Cc1cccc(NC(=O)c2nc[nH]c2C(=O)N[C@@H](C)C(=O)OCc2ccccc2)c1 | 39 | 4 | -4 | -23 | 8 | · | ·
Cc1cc(C(=O)CN2c3cccc4cccc(c34)S2(=O)=O)c(C)n1C | · | · | 11 | -15 | 11 | · | ·
CCOC(=O)Cn1c(=O)c2c(nc(N3CCCCC3)n2C)n(C)c1=O | -3 | -5 | 11 | 20* | -1 | -3 | -6
O=S(=O)(O)c1cc(O)c(N=Nc2ccc(O)cc2O)c2ccccc12 | · | · | 11 | 23* | 17 | 19 | 4
COC(=O)CSC1=C(C#N)C(c2ccccc2F)CC(=O)N1 (stereo unspecified) | 1 | -3 | -2 | 4 | 11 | · | ·
CN(C)c1ccc(C(=O)OCC(=O)N2CCOCC2)cc1 | -2 | -4 | 13 | 2 | 12 | · | ·
CNc1ccccc1C(=O)OCC(=O)N(CCOC)c1c(N)n(CC(C)C)c(=O)[nH]c1=O | -4 | -8 | -11 | 20* | 12 | 11 | -8
C/C(=N\NC(=S)NC(C)C)c1ccccc1 | 12 | -9 | 2 | 11 | -4 | · | ·
Cc1cccc(Cc2cnc(NC(=O)C3=NCCN3)s2)c1 | 3 | 12 | -1 | 2 | 9 | · | ·
S=C(Nc1ccc(Cl)cc1)c1nc2ccccc2[nH]1 | 76* | 96* | -3 | 30* | -4 | 36* | 2 | 535nm interf DR=>122
CC(=O)Nc1ccc(NC(=O)CSCc2ccccc2Cl)cc1 | 1 | -9 | 10 | -3 | -13 | · | ·
CCCC[n+]1ccn(-c2nc3ccccc3nc2[N-]S(=O)(=O)c2ccc(Br)cc2)c1 | 5 | -5 | 11 | 21* | 9 | 0 | -12
SMILES | SKKanGAS inh | Calb FLC | ARFGAP1 inhibitor | HGIII-sPLA2 inh | ASAP1 GAP inh | hGIII sPLA2 conf | 535nm interf | others
COc1cc(C=Nn2c(-c3cc(C)[nH]n3)n[nH]c2=S)cc(Br)c1O | · | · | · | 5 | · | · | ·
CCn1cc(CNC(=O)c2c(-c3c(Cl)cccc3Cl)noc2C)c(C)n1 | -3 | 12 | 4 | 21* | -2 | 0 | -1
C=CCN1C(=O)[C@H](CC(=O)NCc2cccc3ccccc23)[C@@]2(C(=O)OCC)CCCC=C12 | · | · | · | -3 | · | · | ·
O=C(CSc1nc2ccccc2[nH]1)N1CCN(C(=O)c2ccco2)CC1 | -15 | -9 | 10 | 19* | 17 | 1 | -4
COC(=O)CSc1nnc(-c2cccs2)o1 | · | · | · | -2 | · | · | ·
O=C1c2ccccc2C(=O)N1c1cccc2cccnc12 | 2 | -5 | 4 | 22* | -2 | -2 | -6
CN1CCc2ccccc2CC1=O | -20 | 2 | 12 | 20* | 4 | -1 | -5
CC(C)(C)OC(=O)N1c2ccccc2[C@]2(N3CCCC3)C[C@H](C(=O)O)N(C(=O)OC(C)(C)C)[C@H]12 | · | · | · | 10 | · | · | ·
COc1cc(/C=C/C(=O)CC(=O)/C=C/c2ccc(O)c(OC)c2)ccc1O | 7 | · | 7 | -4 | 3 | · | ·
CC(C)c1nccn1S(=O)(=O)c1cccc([N+](=O)[O-])c1 | · | · | -1 | 19* | 1 | 6 | -2
COc1cccc(-n2c(N)c(C#N)c3ccc([N+](=O)[O-])cc3c2=O)c1 | 10 | -12 | 12 | 26* | 2 | 6 | -1
COC(=O)c1cc2c(c3c4cc(F)ccc4n(S(=O)(=O)c4cccc(C)c4)c13)C(=O)N(Cc1ccc(N(C)C)cc1)C2 | · | · | -1 | 8 | 4 | · | ·
COCCOC(=O)C1=C(C)NC(=S)NC1/C=C/c1ccccc1 (stereo unspecified) | -16 | 9 | 0 | 22* | -3 | 14 | -9
Cn1c(CBr)c(C(=O)c2ccc([N+](=O)[O-])cc2)c(=O)n(C)c1=O | 19 | 15 | 9 | 22* | 15 | 5 | -4
C=C(C)COc1ccc(-c2ncncc2-c2ccc(Br)cc2)c(O)c1 | 9 | 5 | -5 | -43 | -3 | · | ·
COc1ccc(C(=O)NC(=S)NNC(=O)c2c(-c3ccccc3)noc2C)cc1OC | 91* | 3 | -7 | 20* | 1 | 29* | -10 | 535nm interf DR=>122
O=C(NNC(=S)Nc1ccc(Cl)cc1Cl)c1ccc(N2CCOCC2)c([N+](=O)[O-])c1 | 25 | -4 | 2 | 24* | 7 | 28* | 12*
CC(C)c1ccc2c(c1)CC[C@H]1[C@](C)(CN)CCC[C@]21C | · | · | 5 | 21*! | 7 | 21* | -28
C=CCNC(=S)N1C[C@H]2CON(C)[C@H]2C[C@H]1c1ccccc1Br | · | · | -5 | 2 | 2 | · | ·
CCOC(=O)C1(Cc2ccccc2)CCN(Cc2ccccc2[N+](=O)[O-])CC1 | · | · | · | 1 | · | · | ·

Screens deposited in PubChem BioAssay by several laboratories.
